In publication PMC4684772 (ACS chemical biology, 2015):
“Also recorded” adds a separate entry of the source.

Assays:
CDK4 = details: cited from earlier work; for IC50: read-out: IC50 for CDK4 inhibition
[1] = test system: LUSQ cell lines (H157, H2170, H520, H596); experiment: cell viability; assay type: cell-based; details: for sensitivity regarding viability: H157 and H520 cells, Fig. S4
In short: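 Four LUSQ lines (H157, H2170, H520, H596) were exposed to the test compound for 72 hours and cell viability was measured. IC50 values for inhibition of viability were derived per line.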

CDK4/cyclin D1 = experiment: in vitro kinase assays for CDK4/cyclin D1 activity; assay type: biochemical; details: in vitro kinase assay CDK4/cyclin D1
PIK3CD = experiment: in vitro kinase assay; assay type: biochemical; details: in vitro kinase assays
PIK3C3 = PIK3C3 (Homo sapiens, UniProt Q8NEB9); experiment: in vitro kinase assay; assay type: biochemical
H157 and H520 cells [2] = experiment: pSer473 AKT and pGSK3 Western blots; assay type: cell-based; details: 4 hours
H157 and H520 cells [3] = experiment: LC3 Western blots; assay type: cell-based; details: 48 hours
CSNK2α2 = experiment: in vitro kinase assay; assay type: biochemical; details: in vitro kinase assays
autophagic vesicles = experiment: quantitative analysis of autophagic vesicles by Cyto-ID; assay type: cell-based; details: 3 hour treatment
CDK9 = experiment: in vitro kinase assay; assay type: biochemical; details: in vitro kinase assays
H157 cells = experiment: Rb Ser780 phosphorylation immunoblot; assay type: cell-based; details: 1 µM and 5 µM, 4 and 24 hours
PIK3R4 = experiment: dose-dependent binding competition with soluble drug; details: Fig. S3C
AURKA = experiment: in vitro kinase assay; assay type: biochemical; details: in vitro kinase assays
GAK = experiment: dose-dependent binding competition with soluble drug; details: Fig. S3C
TNK1 = experiment: in vitro kinase assay; assay type: biochemical; details: in vitro kinase assays

Sequence of PIK3C3 (Q8NEB9 whole entry): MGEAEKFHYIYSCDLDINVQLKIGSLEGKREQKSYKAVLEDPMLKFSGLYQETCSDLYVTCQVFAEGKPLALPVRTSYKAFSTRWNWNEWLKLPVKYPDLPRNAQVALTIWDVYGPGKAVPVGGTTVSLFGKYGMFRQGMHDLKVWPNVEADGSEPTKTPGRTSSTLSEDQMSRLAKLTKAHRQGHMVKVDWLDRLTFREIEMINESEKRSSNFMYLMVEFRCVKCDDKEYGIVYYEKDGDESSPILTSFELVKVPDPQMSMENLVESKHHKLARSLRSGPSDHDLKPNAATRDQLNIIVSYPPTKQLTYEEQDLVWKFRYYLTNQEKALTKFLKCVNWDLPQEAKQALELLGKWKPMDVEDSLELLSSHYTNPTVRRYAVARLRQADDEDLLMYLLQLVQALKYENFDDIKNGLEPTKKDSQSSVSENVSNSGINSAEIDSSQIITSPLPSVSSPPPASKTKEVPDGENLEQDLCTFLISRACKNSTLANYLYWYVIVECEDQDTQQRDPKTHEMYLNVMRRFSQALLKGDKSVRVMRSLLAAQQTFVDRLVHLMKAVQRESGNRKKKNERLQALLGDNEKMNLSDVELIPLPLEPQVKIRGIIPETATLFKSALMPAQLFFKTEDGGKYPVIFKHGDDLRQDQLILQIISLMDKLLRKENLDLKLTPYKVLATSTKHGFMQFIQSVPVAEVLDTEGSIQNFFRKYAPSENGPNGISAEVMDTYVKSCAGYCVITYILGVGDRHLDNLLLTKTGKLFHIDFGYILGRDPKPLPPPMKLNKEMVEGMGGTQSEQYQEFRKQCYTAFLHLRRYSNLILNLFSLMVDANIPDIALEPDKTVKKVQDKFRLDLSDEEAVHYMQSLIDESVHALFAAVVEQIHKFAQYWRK

CCN1CCN(Cc2ccc(Nc3ncc(F)c(-c4cc(F)c5nc(C)n(C(C)C)c5c4)n3)nc2)CC1 [Abemaciclib, abemaciclib]
fold more potent for CDK4 than palbociclib and ribociclib (CDK4): about 5 fold | effects on viability compared with palbociclib and ribociclib ([1]; LUSQ cell lines, Fig. S1): stronger effects

Nc1cc(C(F)(F)F)c(-c2cc(N3CCOCC3)nc(N3CCOCC3)n2)cn1 [BKM120]
sensitivity regarding viability [1]: relative insensitivity

CC[C@H](Nc1ncnc2[nH]cnc12)c1nc2cccc(F)c2c(=O)n1-c1ccccc1 [CAL-101]
sensitivity regarding viability [1]: relative insensitivity

CN(C)C(=O)c1cc2cnc(Nc3ccc(N4CCN(CCCN)CC4)cn3)nc2n1C1CCCC1 [c-ribociclib]
CDK4 activity of coupleable analogues (CDK4/cyclin D1): conservation of their CDK4 activity

CC(=O)c1c(C)c2cnc(Nc3ccc(N4CCNCC4)cn3)nc2n(C2CCCC2)c1=O [palbociclib]
validation as target, PIK3CD (PIK3CD): relatively weak; also recorded: new palbociclib targets | IC50 (CDK4): […] | IC50 (PIK3C3): 14.8 µM | inhibition of phosphorylation of AKT S473 and its downstream target GSK3β (H157 and H520 cells [2]): dose-dependently inhibits | lipidation of LC3 (LC3-II) (H157 and H520 cells [3]): increased | cellular activity compared with ribociclib ([1]; LUSQ cell lines, 72 hours): somewhat more active | validation as target, CSNK2α2 (CSNK2α2): new palbociclib targets | number of autophagic vesicles (autophagic vesicles): increased | validation as target, CDK9 (CDK9): new palbociclib targets | inhibition of Rb phosphorylation at S780 (H157 cells): effectively inhibited | interaction with PIK3R4 (PIK3R4): potent interactions

CN(C)C(=O)c1cc2cnc(Nc3ccc(N4CCNCC4)cn3)nc2n1C1CCCC1 [ribociclib]
IC50 (CDK4): […] | inhibition of AURKA (AURKA): weakly inhibited | interaction with GAK (GAK): potent interactions | validation as target, TNK1 (TNK1): potent | validation as target, CDK9 (CDK9): potent | inhibition of Rb phosphorylation at S780 (H157 cells): effectively inhibited
